BaF3 parental – reduces parental Ba/F3 cell viability, JAK2V617F counter-screen; CellTiter-Glo ATP luminescence; inhibition, % at 5.6 µM; 220,000 tested, 1.1% active; AID 1486;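 active means inhibition above a per-campaign cutoff, the mean inhibition of all tested compounds plus 3 SD, cut at about 27% in these data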;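 further: 0% = DMSO wells and 100% = JAK Inhibitor I control wells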
IEC-6 cytotox – kills IEC-6 intestinal cells in KLF5 counter-screen; 290,000 tested, 0.78% active; IEC-6 cytotoxicity, luminescence viability; inhibition, % at 5 µM;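 further: 0% = plate median of test compound wells and 100% = cytotoxic reference compound wells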
Ba/F3 V617F tox – loss of viability in JAK2V617F-driven Ba/F3 cells; Ba/F3 EpoR-JAK2V617F viability, ATP luminescence; inhibition, % at 5.6 µM; 220,000 tested, 1.1% active;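 active means inhibition above the campaign mean plus 3 SD over all tested compounds, cut at about 24% in these data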;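 further: cytokine-independent growth of Ba/F3 cells driven by EpoR plus mutant JAK2; 0% = DMSO-treated cells and 100% = JAK inhibitor I control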
b-catenin transl – beta-catenin nuclear translocation modulation; HeLa beta-catenin nuclear translocation, immunofluorescence imaging; nuclear translocation activity, % at 5 µM; 190,000 tested, 0.3% active;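 active means nuclear translocation activity above 50% at 5 µM, with a well cell count of 50 or more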;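 further: per-cell ratio of nuclear to cytoplasmic median beta-catenin stain intensity; plate controls were DMSO negative control for no effect and GSK-3 inhibitor IX positive control for full effect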
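System: Human HeLa cells, endogenous beta-catenin | Compound dosing: 5 µM primary, 0.02–20 µM confirmation | Timing: 24 h compound exposure at 37°C, 5% CO2 | Measured by: Fluorescence imaging of beta-catenin antibody stain plus DAPI | Read-out basis: % activation of per-cell nuclear versus cytoplasmic median beta-catenin signal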
KLF5 inh – kruppel-like factor 5 inhibition; 290,000 tested, 0.23% active; inhibition, % at 5 µM; DLD-1 KLF5 promoter-luciferase reporter, luminescence; AID 1700;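 active means inhibition above a per-plate limit of that plate's mean compound inhibition plus 3 SD, cut at about 60% in these data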;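 further: 0% = DMSO wells and 100% = LY294002 at 200 µM; higher means less KLF5 promoter-driven luciferase light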
MT stabilize HCS – microtubule stabilizers in HeLa cells. % tubulin-high responders, % at 10 µM. 200,000 tested, 0.83% active. HeLa tubulin immunostaining HCS, 24 h; share of cells brighter than vehicle mean+2SD. AID 2205;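 active means plate Z-score above 3 for both tubulin-high and condensed-nucleus cell shares, with cell loss under 80%, at 10 µM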;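 further: anti alpha tubulin signal scored within the nucleus-defined area of each cell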
IEC-6 tox confirm – confirmation of cytotoxic compounds in rat IEC-6 intestinal epithelial cells; shares compounds with IEC-6 cytotox; IEC-6 rat intestinal epithelial viability, luminescence; inhibition, % at 5 µM; 1,900 tested, 63% active; AID 1907;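 further: 0% = vehicle and 100% = reference cytotoxic drug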
Numbers without * were called inactive; / = no result given. This is a sample that favours compounds with a hit; in the whole collection about 2.1% have one here. Unless noted, no stated cut-off is given here; in the data, active means inhibition above about 22%; inactive means the rest.

SMILES | BaF3 parental | IEC-6 cytotox | Ba/F3 V617F tox | b-catenin transl | KLF5 inh | MT stabilize HCS | IEC-6 tox confirm
COc1ccc(Nc2cc(C)nc3ccccc23)cc1 | 2 | 20 | 2 | -1 | 5 | 1 | /
O=C(Nc1ccc2nc(-c3cccs3)[nH]c2c1)c1cccs1 | 1 | -3 | -3 | 0 | -50 | 6 | /
COc1cc(/C=C2\N=C(c3ccccc3)NNC2=O)cc(OC)c1OC | 79* | 59* | 72* | 65* | 44 | / | 53*
Cc1[nH]c2ccccc2c1/C=N/Nc1nc(Nc2ccccc2)nc(N2CCOCC2)n1 | 41* | 76* | 32* | / | -36 | 9 | 93*
CC(C)CN(CC(C)C)C(=O)Nc1ccc(F)cc1F | 3 | 1 | -4 | -1 | -18 | / | /
Cc1cccc(N(C)S(=O)(=O)c2ccc(-c3cnc(C4CC4)o3)cc2)c1 | / | 91* | / | / | 56 | / | 65*
COc1ccccc1C(c1c(N)n(C)c(=O)n(C)c1=O)C(C)[N+](=O)[O-] (centres undefined) | 3 | -8 | -4 | 0 | -1 | / | /
O=[N+]([O-])c1nn(-c2ccccc2)[n+]([O-])c1N1CCN(c2ccccc2F)CC1 | 3 | 6 | 1 | 0 | -38 | 4 | /
O=C1c2cccnc2C(=O)N1C1CCCCC1 | -1 | -1 | 2 | / | -22 | 10 | /
Cc1ccc(S(=O)(=O)N(C)C)cc1NC(=S)Nc1cccc2ccccc12 | / | 62* | / | / | -9 | / | 4
COc1ccc(/C=N/NC(=O)CCSc2nc3ccccc3s2)cc1OC | 0 | -1 | -2 | 2 | 22 | 2 | /
O=C(c1cc(COc2c(F)cccc2F)on1)N(Cc1ccccc1)CC1CC1 | / | -5 | / | / | -18 | / | /
Cc1cc2nc(C3CCN(Cc4nnnn4Cc4ccccc4)CC3)[nH]c2cc1C | 68* | 72* | 72* | 0 | 23 | 2 | 52*
CCn1c(=O)c2c3c(sc2n(C)c1=O)CCC3 | 5 | 8 | 2 | -4 | -1 | 6 | /
COc1ccc(-c2nn(-c3ccccc3)cc2/C=N/N=C(N)N)cc1OC | 1 | -4 | 0 | 14 | 4 | 3 | /
COc1ccc2nc(NC(=O)Nc3ccccc3OC)sc2c1 | / | 43* | / | / | -86 | / | 38*
CCCc1cc(NCc2ccccn2)n2nc(C)c(-c3ccccc3)c2n1 | 3 | 47* | 9 | -1 | -37 | / | 13
CC(=O)N1CCN(c2ccc(NC(=O)c3ccccc3Cl)cc2)CC1 | / | 1 | / | / | -26 | / | /
CCn1c2ccccc2c2cc(NC(=O)CNCc3ccccc3OC)ccc21 | / | 71* | / | / | 51 | / | 40*
CN(C)CC(CCC(CN(C)C)C(O)(c1ccccc1)c1ccccc1)C(O)(c1ccccc1)c1ccccc1 (centres undefined) | / | 45* | / | / | 2 | / | 42*
CCOc1ccc(C2(C)NC(=O)N(CCN(C)C)C2=O)cc1 (centres undefined) | / | 3 | / | / | -29 | / | /
CCc1c(C)nc2ncnn2c1NCCc1ccc(OC)cc1 | 57* | 24* | 63* | 85* | 17 | 37* | 24*
O=C(O)c1ccccc1C(=O)Nc1ccc(-c2csc(-c3ccccc3)n2)cc1 | 6 | 1 | 2 | 2 | -58 | 2 | /
O=C(NNC(=O)c1ccc[nH]1)c1cc(Cl)cc(Cl)c1 | / | -7 | / | / | -18 | / | /
CC1=CC(C)(C)N(S(=O)(=O)c2ccc(C)cc2)c2cc(C)ccc21 | 85* | 92* | 82* | / | 60 | 21* | 61*
SMILES | BaF3 parental | IEC-6 cytotox | Ba/F3 V617F tox | b-catenin transl | KLF5 inh | MT stabilize HCS | IEC-6 tox confirm
CCCN(CCC)Cc1c(C(=O)N/N=C/c2ccc(Br)cc2)nnn1-c1nonc1N | / | 11 | / | / | -2 | / | /
COc1cccc(NC(=O)CSc2nc3ccccc3cc2Cc2ccccc2)c1 | 0 | -6 | -3 | 0 | -6 | 2 | /
CC(C)Cc1nnc(NC(=O)CCC(=O)NC2CCCC2)s1 | / | -1 | / | / | -19 | / | /
c1ccc(-n2nnnc2Cc2nnnn2-c2ccccc2)cc1 | 3 | 8 | 5 | -3 | -10 | 2 | /
CC1c2cc3c(cc2CCN1C(=O)c1cccc(Cl)c1)OCCCO3 (centres undefined) | / | 25* | / | / | -10 | / | 8
C(=C\c1ccccc1)/CSc1nnc(-c2ccccc2)n1Cc1ccco1 | 23 | 34* | 41* | 141* | 6 | 23* | 36*
COc1cc(NC(=O)c2ccccn2)cc(OC)c1OC | 0 | 4 | 0 | 1 | 2 | 2 | /
N#CC1=C(N)Oc2cc(N)ccc2C1c1ccsc1 (centres undefined) | 7 | -2 | -2 | -1 | -27 | 3 | /
Cc1ccc(C)c(NC(=S)NNC(=O)c2csc(C(C)C)c2)c1 | 5 | 5 | 1 | -1 | -17 | 4 | /
O=c1c2ccccc2nc2n1C(CSc1ccccc1)CS2 (centres undefined) | 1 | 4 | -1 | -5 | -16 | 4 | /
Brc1ccc2c(c1)CN1CCCC1=N2 | / | 34* | / | / | -7 | / | 12
CCCCNc1cc(Cl)nc(N)n1 | -1 | 4 | -5 | 2 | 1 | / | /
CCC1=Nc2cc(C(=O)NCC3CCCO3)ccc2Sc2ccc(Cl)cc21 (centres undefined) | 6 | 35* | 5 | 7 | 19 | / | 38*
COCCn1c(SCc2cc(=O)n3cc(C)ccc3n2)nc2ccccc2c1=O | 4 | 5 | 2 | 0 | -9 | 7 | /
O=C(NC(=S)Nc1ccccc1N1CCCCC1)c1ccco1 | 4 | 6 | -3 | -1 | -17 | 3 | /
CC[n+]1ccccc1/C=C/c1ccc(N(C)C)cc1 | 76* | 22* | 99* | 0 | 30 | 4 | 23*
CCCC1(C)NC(=O)c2ccccc2O1 (centres undefined) | 5 | -3 | 2 | -1 | 4 | 4 | /
Brc1ccc(CSc2nnc(-c3ccccn3)n2Cc2ccco2)cc1 | 10 | 28* | 1 | 100* | 5 | 31 | 22
CC(=O)N1CCc2c(sc(NC(=O)c3ccc(S(=O)(=O)N(C)C)cc3)c2C#N)C1 | 4 | -5 | -2 | / | -25 | 5 | /
O=C1c2ccccc2C(=O)c2[nH]c(=O)[nH]c21 | / | 101* | / | / | 47 | / | 98*
Nc1ccccc1C(=O)NNC1=C(C(=O)C(F)(F)F)CCC1 | 3 | 34* | -1 | -1 | -29 | / | 5
O=C(Cc1cccc2ccccc12)Nc1ccc(Br)cc1C(=O)O | / | 25* | / | / | 9 | / | 3
Cc1nc2nc(SCc3ccccc3)[nH]n2c(=O)c1C | / | 9 | / | / | -11 | / | /
COc1ccc(C(=O)/C=C2/C(=O)Nc3ccccc32)cc1 | / | 2 | / | / | -20 | / | /
COc1ccc(S(=O)(=O)Cc2ccc(C(=O)N3CCN(c4cc(C)ccc4C)CC3)o2)cc1 | / | -7 | / | / | -5 | / | /
O=C1CC(c2cccc(Cl)c2)c2cc3c(cc2N1)CCC3 (centres undefined) | 27* | 28* | 9 | 0 | 14 | 32* | 29*
